# Experimental data taken from paper PMC3742633 (Molecular cancer therapeutics, 2013).
# What was measured:
# [1] = tested on: HT29; test: NCI 60 cell line screen, Sulforhodamine B Assay; format: cell-based; details: Homo sapiens, HT-29, 48 h
# Procedure, shortened: (§1)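 Run through the NCI-60 screening service: human cancer cell lines exposed to test compound for 48 h. Growth read as cellular protein content by sulforhodamine B staining, and GI50 derived from this.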
# [2] = tested on: SN12C; test: NCI 60 cell line screen, Sulforhodamine B Assay; format: cell-based; details: Homo sapiens, 48 h
# Procedure, shortened: (§2)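 Run through the National Cancer Institute 60 cell line screening service on its panel of 59 human cancer lines in vitro. Cytostatic/toxic effect was read as cellular protein content (sulforhodamine B) over 48 h.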
# [3] = tested on: NCI-H522; test: NCI 60 cell line screen, Sulforhodamine B Assay; format: cell-based; details: Homo sapiens, NCI-H522, 48 h
# Procedure, shortened: as §1
# [4] = tested on: 786–0; test: NCI 60 cell line screen, Sulforhodamine B Assay; format: cell-based; details: Homo sapiens, 786-0, 48 h
# Procedure, shortened: as §1
# [5] = tested on: PC-3; test: NCI 60 cell line screen, Sulforhodamine B Assay; format: cell-based; details: Homo sapiens, PC-3, 48 h
# Procedure, shortened: as §1
# [6] = tested on: purified PFK-1; test: Activity of purified PFK-1; format: biochemical; details: up to 100 μM; data not shown
# [7] = tested on: SW-620; test: NCI 60 cell line screen, Sulforhodamine B Assay; format: cell-based; details: Homo sapiens, SW-620, 48 h
# Procedure, shortened: as §2
# [8] = tested on: HCT-15; test: NCI 60 cell line screen, Sulforhodamine B Assay; format: cell-based; details: Homo sapiens, HCT-15, 48 h
# Procedure, shortened: as §1
# [9] = tested on: U251; test: NCI 60 cell line screen, Sulforhodamine B Assay; format: cell-based; details: Homo sapiens, U-251, 48 h
# Procedure, shortened: as §2
# [10] = tested on: hexokinase; test: Activity of purified hexokinase; format: biochemical; details: up to 100 μM; data not shown
# [11] = tested on: COLO 205; test: NCI 60 cell line screen, Sulforhodamine B Assay; format: cell-based; details: Homo sapiens, COLO 205, 48 h
# Procedure, shortened: as §1
# [12] = tested on: T-47D; test: NCI 60 cell line screen, Sulforhodamine B Assay; format: cell-based; details: Homo sapiens, T47D, 48 h
# Procedure, shortened: as §2
# [13] = tested on: HCT-116; test: NCI 60 cell line screen, Sulforhodamine B Assay; format: cell-based; details: Homo sapiens, HCT-116, 48 h
# Procedure, shortened: as §1
structure (smiles),measurement,setting,value
"O=C(C=Cc1ccc2ccccc2n1)c1ccncc1 [PFK15, 1-(4-pyridinyl)-3-(2-quinolinyl)-2-propen-1-one]",GI50,[1],2510 nM
same,GI50,[2],1860 nM
same,GI50,[3],1740 nM
same,GI50,[4],2000 nM
same,GI50,[5],3160 nM
same,inhibition of activity of purified PFK-1,[6],not inhibit
same,GI50,[7],1700 nM
same,GI50,[8],1100 nM
same,GI50,[9],2040 nM
same,inhibition of activity of purified hexokinase,[10],not inhibit
same,GI50,[11],2450 nM
same,GI50,[12],3630 nM
same,GI50,[13],1320 nM
